Reference: the M2OR odorant receptor database
Positions count from the first letter of the chain named.

How the values were obtained:
Conditions in all cases: stereoisomer not certain
[1] = molecular target: T1, OR1G1 (Homo sapiens) (UniProt P47890)
T1 sequence (whole entry): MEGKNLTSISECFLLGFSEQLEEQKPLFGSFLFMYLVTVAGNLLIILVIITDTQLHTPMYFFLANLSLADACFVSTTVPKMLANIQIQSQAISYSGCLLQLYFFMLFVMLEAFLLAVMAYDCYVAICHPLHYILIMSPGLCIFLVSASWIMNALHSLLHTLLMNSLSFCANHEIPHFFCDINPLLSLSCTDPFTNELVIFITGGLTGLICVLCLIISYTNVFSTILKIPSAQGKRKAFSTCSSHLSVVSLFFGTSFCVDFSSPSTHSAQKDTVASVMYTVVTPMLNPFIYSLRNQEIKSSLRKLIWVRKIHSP
Outline: (§1)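 Each entry records the cell line, G-protein, co-transfected protein and tags used. Methods varied with the source, often transient luciferase assays in mammalian cell lines. A receptor–molecule pair is called responsive (active) if the original authors judged its signal statistically different from baseline and non-responsive (inactive) otherwise.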

[2] = molecular target: T2, OR1F12P (Homo sapiens) (UniProt Q8NHA8)
T2 sequence (whole entry): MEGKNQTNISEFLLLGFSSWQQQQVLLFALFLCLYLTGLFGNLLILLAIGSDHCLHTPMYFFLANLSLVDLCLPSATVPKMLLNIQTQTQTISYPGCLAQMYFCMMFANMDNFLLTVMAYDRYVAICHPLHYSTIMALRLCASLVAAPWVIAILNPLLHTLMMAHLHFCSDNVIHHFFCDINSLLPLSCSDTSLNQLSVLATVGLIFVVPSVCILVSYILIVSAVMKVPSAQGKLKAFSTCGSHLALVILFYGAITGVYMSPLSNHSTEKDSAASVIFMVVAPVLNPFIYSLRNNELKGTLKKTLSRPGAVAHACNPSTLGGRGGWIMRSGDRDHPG
Outline: as §1

[3] = test system: T3, OR1F1
T3 sequence (whole entry): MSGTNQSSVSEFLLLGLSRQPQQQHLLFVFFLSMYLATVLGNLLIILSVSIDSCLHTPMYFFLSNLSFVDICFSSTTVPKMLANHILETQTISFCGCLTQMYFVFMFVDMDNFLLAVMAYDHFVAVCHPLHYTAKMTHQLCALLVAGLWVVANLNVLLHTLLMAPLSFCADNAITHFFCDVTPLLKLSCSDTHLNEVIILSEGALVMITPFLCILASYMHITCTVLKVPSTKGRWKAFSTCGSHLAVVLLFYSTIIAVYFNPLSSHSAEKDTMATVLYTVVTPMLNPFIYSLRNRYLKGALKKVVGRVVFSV
Outline: as §1

[4] = molecular target: T4, OR1I1 (Homo sapiens) (UniProt O60431)
T4 sequence (whole entry): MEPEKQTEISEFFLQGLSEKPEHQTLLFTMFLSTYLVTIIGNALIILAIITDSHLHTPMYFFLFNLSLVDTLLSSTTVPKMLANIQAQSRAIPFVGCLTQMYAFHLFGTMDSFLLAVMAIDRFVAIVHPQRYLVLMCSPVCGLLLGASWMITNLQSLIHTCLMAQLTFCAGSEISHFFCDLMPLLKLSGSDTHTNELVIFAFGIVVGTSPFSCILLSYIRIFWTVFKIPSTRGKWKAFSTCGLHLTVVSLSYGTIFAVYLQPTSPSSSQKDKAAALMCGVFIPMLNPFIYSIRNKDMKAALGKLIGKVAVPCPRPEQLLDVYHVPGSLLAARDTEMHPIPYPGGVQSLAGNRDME
Outline: as §1

[5] = molecular target: T5, OR1J1 (Homo sapiens) (UniProt Q8NGS3)
T5 sequence (whole entry): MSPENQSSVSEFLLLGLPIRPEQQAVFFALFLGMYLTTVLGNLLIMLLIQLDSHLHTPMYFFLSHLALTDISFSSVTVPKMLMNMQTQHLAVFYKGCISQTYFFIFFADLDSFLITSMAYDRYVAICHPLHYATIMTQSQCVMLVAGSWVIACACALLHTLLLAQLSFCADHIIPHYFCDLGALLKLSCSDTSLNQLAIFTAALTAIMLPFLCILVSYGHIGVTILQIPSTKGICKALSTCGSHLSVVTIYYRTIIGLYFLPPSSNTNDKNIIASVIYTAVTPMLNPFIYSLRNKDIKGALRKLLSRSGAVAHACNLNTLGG
Outline: as §1

[6] = molecular target: T6, OR1J2 (Homo sapiens) (UniProt Q8NGS2)
T6 sequence (whole entry): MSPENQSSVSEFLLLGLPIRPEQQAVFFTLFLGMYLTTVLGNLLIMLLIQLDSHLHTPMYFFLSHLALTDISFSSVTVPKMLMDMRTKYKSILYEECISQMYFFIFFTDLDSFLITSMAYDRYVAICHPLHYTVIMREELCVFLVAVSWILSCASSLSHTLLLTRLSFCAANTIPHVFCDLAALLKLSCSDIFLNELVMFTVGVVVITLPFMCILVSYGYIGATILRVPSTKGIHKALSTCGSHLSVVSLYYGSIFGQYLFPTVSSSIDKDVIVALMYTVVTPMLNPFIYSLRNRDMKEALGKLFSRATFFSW
Outline: as §1

[7] = molecular target: T7, OR1J4 (Homo sapiens) (UniProt Q8NGS1)
T7 sequence (whole entry): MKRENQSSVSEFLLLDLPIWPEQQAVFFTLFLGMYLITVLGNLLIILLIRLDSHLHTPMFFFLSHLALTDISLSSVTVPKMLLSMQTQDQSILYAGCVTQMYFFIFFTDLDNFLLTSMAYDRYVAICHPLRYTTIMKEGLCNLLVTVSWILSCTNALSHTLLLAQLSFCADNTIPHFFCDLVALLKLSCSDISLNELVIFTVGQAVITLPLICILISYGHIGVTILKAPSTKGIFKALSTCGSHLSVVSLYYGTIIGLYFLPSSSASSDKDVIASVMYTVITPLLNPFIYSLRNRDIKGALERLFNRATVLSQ
Outline: as §1

[8] = molecular target: T8, OR1K1 (Homo sapiens) (UniProt Q8NGR3)
T8 sequence (whole entry): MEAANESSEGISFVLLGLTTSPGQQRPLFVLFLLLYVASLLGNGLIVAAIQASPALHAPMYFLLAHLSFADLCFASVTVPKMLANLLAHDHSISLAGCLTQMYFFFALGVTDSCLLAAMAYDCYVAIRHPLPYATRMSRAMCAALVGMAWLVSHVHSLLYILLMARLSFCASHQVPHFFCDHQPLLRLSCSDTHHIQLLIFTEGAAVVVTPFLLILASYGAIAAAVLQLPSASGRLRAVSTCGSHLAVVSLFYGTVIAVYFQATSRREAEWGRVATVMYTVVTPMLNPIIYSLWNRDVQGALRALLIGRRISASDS
Outline: as §1

[9] = test system: T9, OR1L1
T9 sequence (whole entry): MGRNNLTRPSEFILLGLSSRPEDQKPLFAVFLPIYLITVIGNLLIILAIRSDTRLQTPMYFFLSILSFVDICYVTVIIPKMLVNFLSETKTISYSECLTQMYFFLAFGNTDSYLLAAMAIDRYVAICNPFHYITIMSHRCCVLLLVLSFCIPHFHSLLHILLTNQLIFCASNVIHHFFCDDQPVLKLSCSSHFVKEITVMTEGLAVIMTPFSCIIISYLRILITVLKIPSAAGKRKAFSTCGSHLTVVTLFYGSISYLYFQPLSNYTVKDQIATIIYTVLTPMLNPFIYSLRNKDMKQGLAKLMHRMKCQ
Outline: as §1

[10] = molecular target: T10, OR1L3 (Homo sapiens) (UniProt Q8NH93)
T10 sequence (whole entry): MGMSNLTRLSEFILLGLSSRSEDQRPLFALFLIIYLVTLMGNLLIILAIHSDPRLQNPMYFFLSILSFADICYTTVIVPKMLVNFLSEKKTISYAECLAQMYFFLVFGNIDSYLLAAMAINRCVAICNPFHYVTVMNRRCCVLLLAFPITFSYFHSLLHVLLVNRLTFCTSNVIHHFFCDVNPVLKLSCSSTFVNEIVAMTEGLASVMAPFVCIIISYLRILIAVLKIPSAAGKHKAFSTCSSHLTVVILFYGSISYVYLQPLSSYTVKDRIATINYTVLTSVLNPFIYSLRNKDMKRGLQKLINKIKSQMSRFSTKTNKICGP
Outline: as §1

[11] = molecular target: T11, OR1L4 (Homo sapiens) (UniProt Q8NGR5)
T11 sequence (whole entry): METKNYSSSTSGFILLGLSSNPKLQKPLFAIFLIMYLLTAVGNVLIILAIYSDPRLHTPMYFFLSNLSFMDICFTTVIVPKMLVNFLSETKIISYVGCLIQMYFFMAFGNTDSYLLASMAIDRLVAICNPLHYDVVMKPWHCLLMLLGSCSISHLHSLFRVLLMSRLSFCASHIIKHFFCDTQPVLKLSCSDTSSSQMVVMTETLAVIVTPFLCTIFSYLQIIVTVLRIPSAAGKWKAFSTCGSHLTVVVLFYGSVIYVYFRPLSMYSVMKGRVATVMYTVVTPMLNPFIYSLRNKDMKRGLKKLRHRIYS
Outline: as §1

[12] = test system: T12, OR1L4
T12 sequence (whole entry): T11 sequence (whole entry) with G234R
Outline: as §1

[13] = test system: T13, OR1L6
T13 sequence (whole entry): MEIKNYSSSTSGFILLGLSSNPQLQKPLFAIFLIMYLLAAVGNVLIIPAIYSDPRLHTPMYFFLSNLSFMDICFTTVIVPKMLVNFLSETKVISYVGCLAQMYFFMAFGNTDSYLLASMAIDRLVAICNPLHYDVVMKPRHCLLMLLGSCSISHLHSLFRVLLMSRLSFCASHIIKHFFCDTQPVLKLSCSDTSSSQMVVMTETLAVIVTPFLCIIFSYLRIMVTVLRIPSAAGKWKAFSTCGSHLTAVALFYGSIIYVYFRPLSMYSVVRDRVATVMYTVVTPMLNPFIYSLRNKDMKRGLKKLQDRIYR
Outline: as §1

[14] = molecular target: T14, OR1L8 (Homo sapiens) (UniProt Q8NGR8)
T14 sequence (whole entry): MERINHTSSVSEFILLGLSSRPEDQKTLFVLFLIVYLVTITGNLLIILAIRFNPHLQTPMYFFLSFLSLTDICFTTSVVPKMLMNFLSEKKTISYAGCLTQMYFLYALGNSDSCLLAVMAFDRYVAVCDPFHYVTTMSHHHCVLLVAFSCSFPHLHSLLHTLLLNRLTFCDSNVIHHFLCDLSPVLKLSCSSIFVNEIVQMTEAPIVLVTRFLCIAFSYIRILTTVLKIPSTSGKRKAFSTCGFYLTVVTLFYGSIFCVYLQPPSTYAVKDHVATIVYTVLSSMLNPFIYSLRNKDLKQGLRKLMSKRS
Outline: as §1

[15] = test system: T15, OR1L8 T27P R211P
T15 sequence (whole entry): T14 sequence (whole entry) with T27P, R211P
Outline: as §1

[16] = molecular target: T16, OR1M1 (Homo sapiens) (UniProt Q8NGA1)
T16 sequence (whole entry): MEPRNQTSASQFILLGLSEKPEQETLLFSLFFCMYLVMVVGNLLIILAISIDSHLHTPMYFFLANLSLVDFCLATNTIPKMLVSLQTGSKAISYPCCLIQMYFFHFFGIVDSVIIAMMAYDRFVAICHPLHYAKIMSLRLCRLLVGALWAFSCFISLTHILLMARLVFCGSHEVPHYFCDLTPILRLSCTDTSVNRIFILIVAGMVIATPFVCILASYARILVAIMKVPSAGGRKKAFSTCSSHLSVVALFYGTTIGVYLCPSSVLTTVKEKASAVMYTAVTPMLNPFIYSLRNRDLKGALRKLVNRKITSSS
Outline: as §1

[17] = molecular target: T17, OR1N1 (Homo sapiens) (UniProt Q8NGS0)
T17 sequence (whole entry): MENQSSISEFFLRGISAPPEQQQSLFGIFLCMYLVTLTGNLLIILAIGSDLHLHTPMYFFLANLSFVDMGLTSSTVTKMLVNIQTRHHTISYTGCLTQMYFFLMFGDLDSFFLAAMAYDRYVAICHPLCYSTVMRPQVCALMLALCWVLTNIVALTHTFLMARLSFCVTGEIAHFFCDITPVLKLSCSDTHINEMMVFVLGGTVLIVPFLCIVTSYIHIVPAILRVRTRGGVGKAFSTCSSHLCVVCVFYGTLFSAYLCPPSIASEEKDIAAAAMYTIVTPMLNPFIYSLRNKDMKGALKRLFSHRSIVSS
Outline: as §1

[18] = test system: T18, OR1N2 W37R
T18 sequence (whole entry): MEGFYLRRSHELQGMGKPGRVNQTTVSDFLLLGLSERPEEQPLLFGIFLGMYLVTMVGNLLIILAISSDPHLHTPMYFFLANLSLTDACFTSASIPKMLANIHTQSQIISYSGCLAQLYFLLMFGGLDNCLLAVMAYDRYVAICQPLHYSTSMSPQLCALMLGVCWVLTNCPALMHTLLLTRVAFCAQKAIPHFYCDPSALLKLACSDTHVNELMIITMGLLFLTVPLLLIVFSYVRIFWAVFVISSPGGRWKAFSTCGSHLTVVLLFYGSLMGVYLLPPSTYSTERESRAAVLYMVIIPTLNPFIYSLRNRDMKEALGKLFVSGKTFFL
Outline: as §1

[19] = molecular target: T19, OR1L1 (Homo sapiens) (UniProt Q8NH94)
T19 sequence (whole entry): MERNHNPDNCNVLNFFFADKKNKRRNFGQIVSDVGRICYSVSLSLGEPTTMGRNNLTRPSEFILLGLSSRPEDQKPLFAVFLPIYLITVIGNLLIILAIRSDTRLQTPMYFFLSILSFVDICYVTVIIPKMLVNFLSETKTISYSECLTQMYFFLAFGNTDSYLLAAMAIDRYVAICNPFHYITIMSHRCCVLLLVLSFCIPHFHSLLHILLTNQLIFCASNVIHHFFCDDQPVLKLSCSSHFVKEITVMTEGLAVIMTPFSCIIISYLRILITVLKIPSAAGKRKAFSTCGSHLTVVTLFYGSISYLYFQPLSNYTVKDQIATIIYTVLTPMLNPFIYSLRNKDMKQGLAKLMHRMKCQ
Outline: as §1

[20] = molecular target: T20, OR1L6 (Homo sapiens) (UniProt Q8NGR2)
T20 sequence (whole entry): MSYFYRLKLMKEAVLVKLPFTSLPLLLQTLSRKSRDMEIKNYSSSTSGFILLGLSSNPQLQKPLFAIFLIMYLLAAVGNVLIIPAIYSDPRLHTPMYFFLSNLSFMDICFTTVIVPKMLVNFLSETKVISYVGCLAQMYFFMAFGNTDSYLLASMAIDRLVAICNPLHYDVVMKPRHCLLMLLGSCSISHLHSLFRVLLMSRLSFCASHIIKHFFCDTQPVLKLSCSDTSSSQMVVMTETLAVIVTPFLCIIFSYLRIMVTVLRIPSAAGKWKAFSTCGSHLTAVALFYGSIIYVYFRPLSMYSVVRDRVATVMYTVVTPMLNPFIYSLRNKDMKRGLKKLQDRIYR
Outline: as §1

Measured: odorant receptor agonist call

CCCCCCCCC(C)=O
inactive: [1]

CCCCCCCCC(=O)O
active: [1]

CCCCCCCC(=O)OCC
active: [1]

CCCC(S)CCOC(C)=O (stereo not given)
not listed: [19] | [20]
inactive: all other assays above

CC(CO)CS (stereo not given)
not listed: [3] | [9] | [12] | [13] | [15] | [18]
inactive: all other assays above
